Laboratory results from ChEMBL document CHEMBL3734720, “Synthesis of thiophene-thiosemicarbazone derivatives and evaluation of their in vitro and in vivo antitumor activities” (Eur J Med Chem, 2015).

Tested on: not listed separately
Assay: Antiproliferative activity against human NCI-ADR-RES cells assessed as growth inhibition after 48 hrs by SRB assay
Format: functional
Details: not given
Method in brief: (§1)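 Cells exposed 48 h at 37 °C, 5% CO2 to 0.25, 2.5, 25 and 250 µg/mL in DMSO/RPMI (final DMSO 0.1%); doxorubicin standard at 0.025–25 µg/mL. Plates fixed with 50% TCA before (T0) and after treatment; protein content read by sulforhodamine B at 540 nm. GI50 (µM) from nonlinear regression of concentration–response curves; triplicate.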

`C=CCNC(=S)N/N=C/c1cccs1` and `S=C(NCCc1ccccc1)N/N=C/c1cccs1` cannot be ordered by GI50: greater than 100 µM for the first, greater than 100 µM for the second.

`S=C(N/N=C/c1cccs1)Nc1ccccc1` and `S=C(N/N=C/c1cccs1)Nc1cccnc1` cannot be ordered by GI50: greater than 100 µM for the first, greater than 100 µM for the second.

`S=C(N/N=C/c1cccs1)Nc1cccc2ccccc12` and `Cc1ccc(NC(=S)N/N=C/c2cccs2)cc1` are within 1.5-fold of each other in GI50: 6.6 µM for the first, 4.8 µM for the second.

Tested on: HT-29
Assay: Antiproliferative activity against human HT-29 cells assessed as growth inhibition after 48 hrs by SRB assay
Format: functional
Details: HT-29, 48 h
Method in brief: as §1

`C=CCNC(=S)N/N=C/c1cccs1` and `S=C(NCCc1ccccc1)N/N=C/c1cccs1` cannot be ordered by GI50: greater than 100 µM for the first, greater than 100 µM for the second.

`S=C(N/N=C/c1cccs1)Nc1ccccc1` and `S=C(N/N=C/c1cccs1)Nc1cccnc1` cannot be ordered by GI50: greater than 100 µM for the first, greater than 100 µM for the second.

`S=C(N/N=C/c1cccs1)Nc1cccc2ccccc12` and `Cc1ccc(NC(=S)N/N=C/c2cccs2)cc1` cannot be ordered by GI50: greater than 100 µM for the first, greater than 100 µM for the second.

Tested on: NCI-H460
Assay: Antiproliferative activity against human NCI-H460 cells assessed as growth inhibition after 48 hrs by SRB assay
Format: functional
Details: NCI-H460, 48 h
Method in brief: as §1

`C=CCNC(=S)N/N=C/c1cccs1` and `S=C(NCCc1ccccc1)N/N=C/c1cccs1` cannot be ordered by GI50: greater than 100 µM for the first, greater than 100 µM for the second.

Compared with `S=C(N/N=C/c1cccs1)Nc1ccccc1`, `S=C(N/N=C/c1cccs1)Nc1cccnc1` is lower in GI50: greater than 100 µM for the first, 45.9 µM for the second.

First: S=C(N/N=C/c1cccs1)Nc1cccc2ccccc12
Second: Cc1ccc(NC(=S)N/N=C/c2cccs2)cc1
The GI50 of the first is higher: greater than 100 µM for the first, 80.6 µM for the second.

Tested on: not listed separately
Assay: Antiproliferative activity against human PC3 cells assessed as growth inhibition after 48 hrs by SRB assay
Format: functional
Details: PC-3, 48 h
Method in brief: as §1

`C=CCNC(=S)N/N=C/c1cccs1` and `S=C(NCCc1ccccc1)N/N=C/c1cccs1` cannot be ordered by GI50: greater than 100 µM for the first, greater than 100 µM for the second.

`S=C(N/N=C/c1cccs1)Nc1ccccc1` and `S=C(N/N=C/c1cccs1)Nc1cccnc1` cannot be ordered by GI50: greater than 100 µM for the first, greater than 100 µM for the second.

Compared with `S=C(N/N=C/c1cccs1)Nc1cccc2ccccc12`, `Cc1ccc(NC(=S)N/N=C/c2cccs2)cc1` is lower in GI50: greater than 100 µM for the first, 29.7 µM for the second.

Tested on: 786-0
Assay: Antiproliferative activity against human 786-0 cells assessed as growth inhibition after 48 hrs by SRB assay
Format: functional
Details: 786-0, 48 h
Method in brief: as §1

Going from `C=CCNC(=S)N/N=C/c1cccs1` to `S=C(NCCc1ccccc1)N/N=C/c1cccs1`, the GI50 rises from 21.2 µM to greater than 100 µM.

Going from `S=C(N/N=C/c1cccs1)Nc1ccccc1` to `S=C(N/N=C/c1cccs1)Nc1cccnc1`, the GI50 falls from 50.4 µM to 5.6 µM (9-fold).

`S=C(N/N=C/c1cccs1)Nc1cccc2ccccc12` and `Cc1ccc(NC(=S)N/N=C/c2cccs2)cc1` are within 1.5-fold of each other in GI50: 15.2 µM for the first, 19.5 µM for the second.

Tested on: not listed separately
Assay: Antiproliferative activity against human UACC62 cells assessed as growth inhibition after 48 hrs by SRB assay
Format: functional
Details: UACC-62, 48 h
Method in brief: as §1

`C=CCNC(=S)N/N=C/c1cccs1` and `S=C(NCCc1ccccc1)N/N=C/c1cccs1` cannot be ordered by GI50: greater than 100 µM for the first, greater than 100 µM for the second.

`S=C(N/N=C/c1cccs1)Nc1ccccc1` and `S=C(N/N=C/c1cccs1)Nc1cccnc1` cannot be ordered by GI50: greater than 100 µM for the first, greater than 100 µM for the second.

First: S=C(N/N=C/c1cccs1)Nc1cccc2ccccc12
Second: Cc1ccc(NC(=S)N/N=C/c2cccs2)cc1
The GI50 of the first is higher: greater than 100 µM for the first, 16.8 µM for the second.

Tested on: not listed separately
Assay: Antiproliferative activity against human HaCaT cells assessed as growth inhibition after 48 hrs by SRB assay
Format: cell-based
Details: not given
Method in brief: as §1

`C=CCNC(=S)N/N=C/c1cccs1` and `S=C(NCCc1ccccc1)N/N=C/c1cccs1` cannot be ordered by GI50 at 48 h: greater than 100 µM for the first, greater than 100 µM for the second.

Compared with `S=C(N/N=C/c1cccs1)Nc1ccccc1`, `S=C(N/N=C/c1cccs1)Nc1cccnc1` is lower in GI50 at 48 h: greater than 100 µM for the first, 45.4 µM for the second.

Compared with `S=C(N/N=C/c1cccs1)Nc1cccc2ccccc12`, `Cc1ccc(NC(=S)N/N=C/c2cccs2)cc1` is 4.7-fold lower in GI50 at 48 h: 82.4 µM for the first, 17.6 µM for the second.

Tested on: K562
Assay: Antiproliferative activity against human K562 cells assessed as growth inhibition after 48 hrs by SRB assay
Format: functional
Details: K562, 48 h
Method in brief: as §1

Compared with `C=CCNC(=S)N/N=C/c1cccs1`, `S=C(NCCc1ccccc1)N/N=C/c1cccs1` is higher in GI50: 6 µM for the first, greater than 100 µM for the second.

`S=C(N/N=C/c1cccs1)Nc1ccccc1` and `S=C(N/N=C/c1cccs1)Nc1cccnc1` are within 1.5-fold of each other in GI50: 16.7 µM for the first, 16.4 µM for the second.

Going from `S=C(N/N=C/c1cccs1)Nc1cccc2ccccc12` to `Cc1ccc(NC(=S)N/N=C/c2cccs2)cc1`, the GI50 falls from 1.8 µM to less than 0.9 µM.

Tested on: MCF7
Assay: Antiproliferative activity against human MCF7 cells assessed as growth inhibition after 48 hrs by SRB assay
Format: functional
Details: MCF7, 48 h
Method in brief: as §1

`C=CCNC(=S)N/N=C/c1cccs1` and `S=C(NCCc1ccccc1)N/N=C/c1cccs1` cannot be ordered by GI50: greater than 100 µM for the first, greater than 100 µM for the second.

Going from `S=C(N/N=C/c1cccs1)Nc1ccccc1` to `S=C(N/N=C/c1cccs1)Nc1cccnc1`, the GI50 rises from 94.6 µM to greater than 100 µM.

Going from `S=C(N/N=C/c1cccs1)Nc1cccc2ccccc12` to `Cc1ccc(NC(=S)N/N=C/c2cccs2)cc1`, the GI50 falls from greater than 100 µM to 38.6 µM.

Tested on: U-251
Assay: Antiproliferative activity against human U251 cells assessed as growth inhibition after 48 hrs by SRB assay
Format: functional
Details: U-251, 48 h
Method in brief: as §1

`C=CCNC(=S)N/N=C/c1cccs1` and `S=C(NCCc1ccccc1)N/N=C/c1cccs1` cannot be ordered by GI50: greater than 100 µM for the first, greater than 100 µM for the second.

First: S=C(N/N=C/c1cccs1)Nc1ccccc1
Second: S=C(N/N=C/c1cccs1)Nc1cccnc1
The GI50 of the first is 2.9-fold higher: 74.7 µM for the first, 26 µM for the second.

`S=C(N/N=C/c1cccs1)Nc1cccc2ccccc12` and `Cc1ccc(NC(=S)N/N=C/c2cccs2)cc1` are within 1.5-fold of each other in GI50: 12.7 µM for the first, 12.6 µM for the second.
